Measured values as given in paper PMC4832564 (Amyloid : the international journal of experimental and …, 2015).
Like-named read-outs stand apart in the source and are kept apart here. Values belong to the molecule of their own block, whether it stands above or below them. Where no end group is shown, it is not given here.

How the values were obtained:
[1] = mouse, in vivo, iv
[2] = system: systemic AA amyloid; type: in vivo, mouse; conditions: mice with systemic visceral AA amyloidosis, 2 h post-injection iv; triplicate
[3] = system: synthetic rVλ6Wil fibrils; type: binding, human; conditions: for % bound relative to no inhibitor: 50 μg rVλ6Wil fibrils, mean of duplicate experiments
How it was run: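 ¹²⁵I-p5 or ¹²⁵I-RAGE VC1 (chloramine T iodination) pre-incubated 30 min RT with AGE-BSA, BSA, enoxaparin or E. coli-expressed human S100B (100, 4 or 1 μM). 50 μg fibrils from E. coli-made rVλ6Wil then added in PBS/0.05% tween 20 (S100B: TBS with 1 mM CaCl₂) and rotated 1 h RT. Spun twice at 16 000 × g, 10 min each. Pellet and supernatant gamma-counted; % bound relative to no inhibitor; mean of duplicate experiments.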

[4] = molecular target: Synthetic amyloid fibrils of human islet amyloid polypeptide (IAPP) (human) (UniProt P10997); assay: co-sedimentation
[5] = molecular target: Synthetic amyloid fibrils of the recombinant λ6 variable domain from patient Wil (rVλ6Wil) (human); assay: co-sedimentation
[6] = system: heparin and synthetic amyloid fibrils; conditions: cited from earlier work
[7] = molecular target: Synthetic amyloid fibrils of the recombinant λ6 variable domain from patient Wil (rVλ6Wil) (human); assay: co-sedimentation; remark: listed apart in the source
[8] = molecular target: Synthetic amyloid fibrils of Aβ(1–40); assay: co-sedimentation

Chain of Synthetic amyloid fibrils of human islet amyloid polypeptide (IAPP) (human) (P10997 34-70): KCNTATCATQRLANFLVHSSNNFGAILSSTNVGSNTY

Molecule: 99mTc-p5: peptide p5 radiolabeled with 99mTc (CGGYSKAQKAQAKQAKQAQKAQKAQAKQAKQ; also: 99mTc radiolabel)
T:M ratio, Heart [1]: 2.75
T:M ratio, L. Kidney [1]: 659.97
T:M ratio, Liver [1]: 12.44
T:M ratio, Low. Intestine [1]: 14.55
T:M ratio, Muscle [1]: 1.00
T:M ratio, Pancreas [1]: 3.92
T:M ratio, R. Kidney [1]: 711.82
T:M ratio, Spleen [1]: 4.65
T:M ratio, Stomach [1]: 9.62
T:M ratio, Up. Intestine [1]: 8.88
distribution of radiotracer by SPECT/CT in AA mice [2]: coincident retention of both radiotracers in the amyloid-laden liver and spleen

Molecule: 125I-p5: peptide p5 radioiodinated with 125I (CGGYSKAQKAQAKQAKQAQKAQKAQAKQAKQ; also: 125I radiolabel)
% bound relative to no inhibitor ([3]; PBS): 100.0%
% bound relative to no inhibitor ([3]; TBS with 1 mM CaCl2): 76.5%

Molecule: GGGYSRAQRAQARQARQAQRAQRAQARQARQ [p5R]
affinity relative to p5 [6]: higher affinity for both heparin and synthetic amyloid fibrils

More lines, now with the values ahead:

decrease in binding to fibrils on addition of BSA ([3]; 125I-labelled, BSA added (100 μM in Table 1)): ~ 30%
decrease in binding with the synthetic amyloid fibrils ([3]; 125I-labelled, Enoxaparin 100 μM): 13%
decrease in binding to fibrils on addition of S100B ([3]; 125I-labelled, human recombinant S100B, in the presence of 1 mM CaCl2): 20%
reduction of reactivity with rVλ6Wil fibrils ([3]; 125I-labelled, pre-incubation with AGE-BSA at 100 μM): ~ 90%
Molecule: CGGYSKAQKAQAKQAKQAQKAQKAQAKQAKQ [p5]

% reduction of ^125I-p5R binding to IAPP fibrils [4]: 70%
% reduction of ^125I-p5 binding to IAPP fibrils [4]: 90%
% bound relative to no inhibitor (no inhibitor, PBS) [5]: 100%
% bound relative to no inhibitor (no inhibitor, TBS with 1 mM CaCl2) [5]: 102%
% bound relative to no inhibitor, with 4 μM enoxaparin [5]: 102%
% bound relative to no inhibitor, with 100 μM enoxaparin [5]: 94%
Molecule: Recombinant human RAGE VC1 (soluble recombinant variable and constant-1 domains of RAGE) (domain or fragment)

% bound relative to no inhibitor (no inhibitor, PBS) [7]: 100%
% bound relative to no inhibitor (no inhibitor, TBS with 1 mM CaCl2) [7]: 76.5%
% bound relative to no inhibitor, with 4 μM enoxaparin [7]: 97.6%
% bound relative to no inhibitor, with 100 μM enoxaparin [7]: 87.4%
% bound to the fibril pellet [7]: > 50%
% bound to the fibril pellet [8]: > 50%
Molecule: CGGYSKAQKAQAKQAKQAQKAQKAQAKQAKQ (not fully specified; also: 99mTc-labeled in imaging studies) [Peptide p5]

% bound to the fibril pellet [7]: > 50%
% bound to the fibril pellet [8]: > 50%
Molecule: GGGYSRAQRAQARQARQAQRAQRAQARQARQ (also: radioiodinated (125I, chloramine T)) [Peptide p5R]
